Measurements from ChEMBL document CHEMBL4725483, “Simultaneous Inhibition of SIRT2 Deacetylase and Defatty-Acylase Activities via a PROTAC Strategy” (ACS Med Chem Lett, 2020).
Activity calls are given as the source filed them.

Columns and labels:
[1] = target: T1, NAD-dependent protein deacetylase sirtuin-2 (Homo sapiens, UniProt Q8IXJ6); test: Inhibition of human SIRT2 deacetylation activity using H3K9Ac as substrate preincubated for 15 mins in presence of NAD+ by HPLC analysis
T1 sequence (Q8IXJ6 whole entry): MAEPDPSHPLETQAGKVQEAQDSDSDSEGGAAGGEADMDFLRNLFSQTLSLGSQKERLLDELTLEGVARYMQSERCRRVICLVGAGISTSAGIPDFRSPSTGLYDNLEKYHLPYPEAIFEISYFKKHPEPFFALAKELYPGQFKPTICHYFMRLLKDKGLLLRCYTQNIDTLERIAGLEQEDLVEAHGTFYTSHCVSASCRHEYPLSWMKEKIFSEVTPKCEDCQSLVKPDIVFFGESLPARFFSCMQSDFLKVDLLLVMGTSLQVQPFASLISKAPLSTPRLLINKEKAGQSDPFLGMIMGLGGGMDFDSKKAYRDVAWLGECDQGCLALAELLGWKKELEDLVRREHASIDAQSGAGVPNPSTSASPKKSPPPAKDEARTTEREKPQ
Outline: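 In vitro sirtuin reaction mixture with compound at a range of concentrations. Compound was preincubated with NAD+ and the enzyme before the substrate peptide was added. IC50 taken from the concentration series.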

[2] = target: T2, Protein cereblon/NAD-dependent protein deacetylase sirtuin-3, mitochondrial (Homo sapiens) (UniProt Q9NTG7+Q96SW2); test: Protac activity at CRBN/SIRT3 in human BT549 cells assessed as SIRT3 degradation at 5 to 10 uM after 48 hrs by immunoblot analysis; type: cell-based; settings: BT-549, dose microM 5-10, time 48.0 hrs
T2 sequence (Q96SW2 whole entry, looked up): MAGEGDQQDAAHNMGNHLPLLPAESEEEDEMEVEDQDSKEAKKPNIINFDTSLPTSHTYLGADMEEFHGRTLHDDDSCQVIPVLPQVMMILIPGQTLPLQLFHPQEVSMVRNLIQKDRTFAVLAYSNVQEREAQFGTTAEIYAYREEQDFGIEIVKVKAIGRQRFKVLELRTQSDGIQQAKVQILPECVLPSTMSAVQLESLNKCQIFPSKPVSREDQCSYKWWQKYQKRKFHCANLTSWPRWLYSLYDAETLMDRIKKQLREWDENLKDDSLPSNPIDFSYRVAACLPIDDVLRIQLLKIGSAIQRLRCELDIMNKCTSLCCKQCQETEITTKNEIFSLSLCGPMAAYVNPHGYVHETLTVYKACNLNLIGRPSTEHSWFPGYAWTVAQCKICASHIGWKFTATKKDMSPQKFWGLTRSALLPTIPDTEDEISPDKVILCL
T2 sequence (Q9NTG7 whole entry, looked up): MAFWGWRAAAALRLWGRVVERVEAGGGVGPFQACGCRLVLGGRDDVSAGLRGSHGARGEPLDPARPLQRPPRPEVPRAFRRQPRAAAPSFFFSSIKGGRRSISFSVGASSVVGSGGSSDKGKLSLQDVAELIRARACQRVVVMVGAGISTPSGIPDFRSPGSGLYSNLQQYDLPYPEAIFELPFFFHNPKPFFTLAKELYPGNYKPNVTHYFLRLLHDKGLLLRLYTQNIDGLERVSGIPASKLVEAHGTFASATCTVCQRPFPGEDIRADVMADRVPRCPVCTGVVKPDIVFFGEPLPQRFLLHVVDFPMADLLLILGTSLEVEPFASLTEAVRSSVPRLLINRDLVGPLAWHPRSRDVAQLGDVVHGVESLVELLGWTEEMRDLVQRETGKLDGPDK
Outline: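 MCF7 or BT-549 cells exposed to inhibitor at the indicated concentrations for 48 h; SIRT1, SIRT2 and SIRT3 levels read by immunoblot.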

[3] = target: T3, Protein cereblon/NAD-dependent protein deacetylase sirtuin-2 (Homo sapiens) (UniProt Q8IXJ6+Q96SW2); test: Protac activity at CRBN/SIRT2 in human MCF7 cells assessed as SIRT2 degradation at 10 uM by immunoblot analysis; type: cell-based; settings: TDE = time-dependent effect
T3 sequence (Q96SW2 whole entry, looked up, one chain of several): as the sequence (Q96SW2 whole entry, looked up) above
Outline: (§1)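 MCF7 cells treated at a fixed concentration (10 or 25 μM) and harvested at several incubation times; SIRT2 level read by immunoblot.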

[4] = target: T3, Protein cereblon/NAD-dependent protein deacetylase sirtuin-2 (Homo sapiens); test: Protac activity at CRBN/SIRT2 in human MCF7 cells assessed as SIRT2 degradation at 25 uM by immunoblot analysis; type: cell-based; outline: as §1
[5] = target: T3, Protein cereblon/NAD-dependent protein deacetylase sirtuin-2 (Homo sapiens); test: Protac activity at CRBN/SIRT2 in human HEK293T cells stably expressing flag-tagged K-Ras4a assessed as inhibition of SIRT2 defatty-acylation at 1 uM incubated for 42 hrs followed by Alkyne-14 addition and measured after 6 hrs by immunoprecipitation based assay; type: cell-based; settings: HEK-293T
Outline: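 HEK 293T cells stably expressing Flag-K-Ras4a-G12V were treated with 1 μM compound for 42 h, then labelled with 50 μM Alk-14 for 6 h more. Flag-K-Ras4a was immunoprecipitated and a fluorescent dye attached by click chemistry. NH2OH was applied to strip cysteine fatty acylation, and lysine fatty acylation was measured by in-gel fluorescence and quantified relative to DMSO.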

[6] = target: T2, Protein cereblon/NAD-dependent protein deacetylase sirtuin-3, mitochondrial (Homo sapiens); test: Protac activity at CRBN/SIRT3 in human HEK293T cells stably expressing flag-tagged K-Ras4a-G12V assessed as inhibition of SIRT2 defatty-acylation at 1 uM incubated for 48 hrs by immunoblot analysis; type: cell-based; settings: HEK-293T
Outline: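 HEK 293T cells stably overexpressing Flag-tagged K-Ras4a-G12V (confirmed by pan-Ras blot) were exposed to 1 μM compound for 48 h. SIRT1, SIRT2 and SIRT3 levels were then read by immunoblot.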

MDA-MB-231 = test: Cytotoxicity against human MDA-MB-231 cells assessed as reduction in cell viability at 1 uM after 72 hrs; type: functional, cell-based
[7] = target: T2, Protein cereblon/NAD-dependent protein deacetylase sirtuin-3, mitochondrial (Homo sapiens); test: Protac activity at CRBN/SIRT3 in human HEK293T cells assessed as abundance ratio at 5 uM incubated for 16 hrs by TMT global proteomics assay relative to DMSO; type: cell-based; settings: HEK-293T
Outline: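 HEK 293T cells given 5 μM compound for 16 h. Global proteomics used Tandem Mass Tag labelling, and each sirtuin's abundance is given as a ratio of treated to DMSO-treated cells.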

[8] = target: Protein cereblon/NAD-dependent protein deacylase sirtuin-5, mitochondrial (Homo sapiens) (UniProt Q9NXA8+Q96SW2); test: Protac activity at CRBN/SIRT5 in human HEK293T cells assessed as abundance ratio at 5 uM incubated for 16 hrs by TMT global proteomics assay relative to DMSO; type: cell-based; settings: HEK-293T
Protein cereblon/NAD-dependent protein deacylase sirtuin-5, mitochondrial (Homo sapiens), sequence (Q96SW2 whole entry, looked up): as above
Protein cereblon/NAD-dependent protein deacylase sirtuin-5, mitochondrial (Homo sapiens), sequence (Q9NXA8 whole entry, looked up): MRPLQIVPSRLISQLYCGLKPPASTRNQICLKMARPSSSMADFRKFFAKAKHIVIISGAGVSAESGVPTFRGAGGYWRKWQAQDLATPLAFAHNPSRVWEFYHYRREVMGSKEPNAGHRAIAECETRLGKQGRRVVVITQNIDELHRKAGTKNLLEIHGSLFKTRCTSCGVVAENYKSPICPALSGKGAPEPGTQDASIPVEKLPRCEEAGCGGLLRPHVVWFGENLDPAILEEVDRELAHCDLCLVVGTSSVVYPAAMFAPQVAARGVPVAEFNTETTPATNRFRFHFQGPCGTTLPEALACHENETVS
Outline: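 HEK 293T cells were treated for 16 h. Global proteome was quantified by Tandem Mass Tag labelling. The abundance ratio of each sirtuin was taken against DMSO-treated cells.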

CCCCCCCCCCCCCC(=S)NCCCC[C@H](NC(=O)CCOCCOCCOCCOCCNc1cccc2c1C(=O)N(C1CCC(=O)NC1=O)C2=O)C(=O)Nc1ccccc1 (some centres undefined)
78 nM: IC50 [1]
inactive: Activity [2] | Activity [4] | Activity [6] | Activity (MDA-MB-231) | Activity [7] | Activity [8]
active: Activity [3] Tde | Activity [5]
